Columns and labels:
[1] = tested on: Intestine; assay: Biodistribution in intestine of C57BL/6 mouse xenografted with mouse B16F10 cells at 3.7 MBq, iv after 1 hr by gamma-scintillation counting analysis; assay type: ADME, organism-based, B16-F10; conditions: in vivo
Method in brief: (§1)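 1.0 × 10^6 B16F10 cells in PBS injected subcutaneously into the right shoulder of C57BL/6 mice, grown to 0.5 cm (~10 day). Tail-vein injection of about 3.7 MBq (100 μCi) 18F probe in PBS (0.1 M, pH 7.4). Killed at 1.0 or 2.0 h p.i. (n = 4 per group). Tissues excised, weighed and gamma-counted; uptake expressed as %ID/g, mean ± SD.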

[2] = tested on: Brain; assay: Biodistribution in brain of C57BL/6 mouse xenografted with mouse B16F10 cells at 3.7 MBq, iv after 1 hr by gamma-scintillation counting analysis; assay type: ADME, organism-based, B16-F10; conditions: in vivo; method in brief: as §1
[3] = tested on: Stomach; assay: Biodistribution in stomach of C57BL/6 mouse xenografted with mouse B16F10 cells at 3.7 MBq, iv after 1 hr by gamma-scintillation counting analysis; assay type: ADME, organism-based, B16-F10; conditions: in vivo; method in brief: as §1
[4] = tested on: Spleen; assay: Biodistribution in spleen of C57BL/6 mouse xenografted with mouse B16F10 cells at 3.7 MBq, iv after 1 hr by gamma-scintillation counting analysis; assay type: ADME, organism-based, B16-F10; conditions: in vivo; method in brief: as §1
[5] = tested on: Pancreas; assay: Biodistribution in pancreas of C57BL/6 mouse xenografted with mouse B16F10 cells at 3.7 MBq, iv after 1 hr by gamma-scintillation counting analysis; assay type: ADME, organism-based, B16-F10; conditions: in vivo; method in brief: as §1
[6] = tested on: Liver; assay: Biodistribution in liver of C57BL/6 mouse xenografted with mouse B16F10 cells at 3.7 MBq, iv after 1 hr by gamma-scintillation counting analysis; assay type: ADME, organism-based, B16-F10; conditions: in vivo; method in brief: as §1
[7] = tested on: Mus musculus; assay: Biodistribution in lungs of C57BL/6 mouse xenografted with mouse B16F10 cells at 3.7 MBq, iv after 1 hr by gamma-scintillation counting analysis; assay type: ADME, organism-based, Lung, B16-F10; conditions: in vivo; method in brief: as §1
[8] = tested on: Heart; assay: Biodistribution in heart of C57BL/6 mouse xenografted with mouse B16F10 cells at 3.7 MBq, iv after 1 hr by gamma-scintillation counting analysis; assay type: ADME, organism-based, B16-F10; conditions: in vivo; method in brief: as §1
[9] = tested on: Mus musculus; assay: Biodistribution in tumor of C57BL/6 mouse xenografted with mouse B16F10 cells at 3.7 MBq, iv after 1 hr by gamma-scintillation counting analysis; assay type: ADME, organism-based, Neoplasm, B16-F10; conditions: in vivo; method in brief: as §1
[10] = tested on: Blood; assay: Biodistribution in blood of C57BL/6 mouse xenografted with mouse B16F10 cells at 3.7 MBq, iv after 1 hr by gamma-scintillation counting analysis; assay type: ADME, organism-based, B16-F10; conditions: in vivo; method in brief: as §1
[11] = Drug uptake in tumor of C57BL/6 mouse xenografted with mouse B16F10 cells at 3.7 MBq, iv after 2 hrs by PET imaging analysis; assay type: ADME, organism-based, Neoplasm, B16-F10; conditions: in vivo
Method in brief: (§2)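 Static small-animal PET at 0.5, 1 and 2 h after tail-vein injection of ~3.7 MBq (100 μCi) into B16F10-bearing C57BL/6 mice (n = 4 per probe). Isoflurane anesthesia, 5% induction and 2% maintenance in O2. Decay-corrected images. ROI-derived %ID/g assumes 1 g/ml density, without attenuation correction. Mean ± SD.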

[12] = Drug uptake in tumor of C57BL/6 mouse xenografted with mouse B16F10 cells at 3.7 MBq, iv after 1 hr by PET imaging analysis; assay type: ADME, organism-based, Neoplasm, B16-F10; conditions: in vivo; method in brief: as §2
[13] = Drug uptake in tumor of C57BL/6 mouse xenografted with mouse B16F10 cells at 3.7 MBq, iv after 0.5 hrs by PET imaging analysis; assay type: ADME, organism-based, Neoplasm, B16-F10; conditions: in vivo; method in brief: as §2
[14] = tested on: Nucleic Acid; assay: Ratio of drug uptake in tumor to muscle of C57BL/6 mouse xenografted with mouse B16F10 cells at 3.7 MBq, iv after 2 hrs by gamma-scintillation counting analysis; assay type: ADME, organism-based, B16-F10; conditions: in vivo
Method in brief: (§3)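 Same subcutaneous B16F10 model and tail-vein dose of about 3.7 MBq (100 μCi), n = 4 per group. Dissection at 1 or 2 h p.i. Gamma-counter %ID/g of tumor divided by that of blood, lung, liver or muscle, given as mean ± SD.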

[15] = tested on: Nucleic Acid; assay: Ratio of drug uptake in tumor to liver of C57BL/6 mouse xenografted with mouse B16F10 cells at 3.7 MBq, iv after 2 hrs by gamma-scintillation counting analysis; assay type: ADME, organism-based, B16-F10; conditions: in vivo; method in brief: as §3
[16] = tested on: Nucleic Acid; assay: Ratio of drug uptake in tumor to lungs of C57BL/6 mouse xenografted with mouse B16F10 cells at 3.7 MBq, iv after 2 hrs by gamma-scintillation counting analysis; assay type: ADME, organism-based, B16-F10; conditions: in vivo; method in brief: as §3
[17] = tested on: Nucleic Acid; assay: Ratio of drug uptake in tumor to blood of C57BL/6 mouse xenografted with mouse B16F10 cells at 3.7 MBq, iv after 2 hrs by gamma-scintillation counting analysis; assay type: ADME, organism-based, B16-F10; conditions: tumour; method in brief: as §3
[18] = tested on: Nucleic Acid; assay: Ratio of drug uptake in tumor to muscle of C57BL/6 mouse xenografted with mouse B16F10 cells at 3.7 MBq, iv after 1 hr by gamma-scintillation counting analysis; assay type: ADME, organism-based, B16-F10; conditions: in vivo; method in brief: as §3
[19] = tested on: Nucleic Acid; assay: Ratio of drug uptake in tumor to liver of C57BL/6 mouse xenografted with mouse B16F10 cells at 3.7 MBq, iv after 1 hr by gamma-scintillation counting analysis; assay type: ADME, organism-based, B16-F10; conditions: in vivo; method in brief: as §3
[20] = tested on: Nucleic Acid; assay: Ratio of drug uptake in tumor to lungs of C57BL/6 mouse xenografted with mouse B16F10 cells at 3.7 MBq, iv after 1 hr by gamma-scintillation counting analysis; assay type: ADME, organism-based, B16-F10; conditions: in vivo; method in brief: as §3
[21] = tested on: Nucleic Acid; assay: Ratio of drug uptake in tumor to blood of C57BL/6 mouse xenografted with mouse B16F10 cells at 3.7 MBq, iv after 1 hr by gamma-scintillation counting analysis; assay type: ADME, organism-based, B16-F10; conditions: tumour; method in brief: as §3
[22] = tested on: Mus musculus; assay: Biodistribution in eye of C57BL/6 mouse xenografted with mouse B16F10 cells at 3.7 MBq, iv after 2 hrs by gamma-scintillation counting analysis; assay type: ADME, organism-based, B16-F10; conditions: in vivo; method in brief: as §1
[23] = tested on: Bone; assay: Biodistribution in bone of C57BL/6 mouse xenografted with mouse B16F10 cells at 3.7 MBq, iv after 2 hrs by gamma-scintillation counting analysis; assay type: ADME, organism-based, Bone element, B16-F10; conditions: in vivo; method in brief: as §1
[24] = tested on: Muscle tissue; assay: Biodistribution in muscle of C57BL/6 mouse xenografted with mouse B16F10 cells at 3.7 MBq, iv after 2 hrs by gamma-scintillation counting analysis; assay type: ADME, organism-based, B16-F10; conditions: in vivo; method in brief: as §1
[25] = tested on: Zone of skin; assay: Biodistribution in skin of C57BL/6 mouse xenografted with mouse B16F10 cells at 3.7 MBq, iv after 2 hrs by gamma-scintillation counting analysis; assay type: ADME, organism-based, B16-F10; conditions: in vivo; method in brief: as §1
[26] = tested on: Kidney; assay: Biodistribution in kidney of C57BL/6 mouse xenografted with mouse B16F10 cells at 3.7 MBq, iv after 2 hrs by gamma-scintillation counting analysis; assay type: ADME, organism-based, B16-F10; conditions: in vivo; method in brief: as §1
[27] = tested on: Intestine; assay: Biodistribution in intestine of C57BL/6 mouse xenografted with mouse B16F10 cells at 3.7 MBq, iv after 2 hrs by gamma-scintillation counting analysis; assay type: ADME, organism-based, B16-F10; conditions: in vivo; method in brief: as §1
[28] = tested on: Brain; assay: Biodistribution in brain of C57BL/6 mouse xenografted with mouse B16F10 cells at 3.7 MBq, iv after 2 hrs by gamma-scintillation counting analysis; assay type: ADME, organism-based, B16-F10; conditions: in vivo; method in brief: as §1
[29] = tested on: Stomach; assay: Biodistribution in stomach of C57BL/6 mouse xenografted with mouse B16F10 cells at 3.7 MBq, iv after 2 hrs by gamma-scintillation counting analysis; assay type: ADME, organism-based, B16-F10; conditions: in vivo; method in brief: as §1
[30] = tested on: Pancreas; assay: Biodistribution in pancreas of C57BL/6 mouse xenografted with mouse B16F10 cells at 3.7 MBq, iv after 2 hrs by gamma-scintillation counting analysis; assay type: ADME, organism-based, B16-F10; conditions: in vivo; method in brief: as §1
[31] = tested on: Spleen; assay: Biodistribution in spleen of C57BL/6 mouse xenografted with mouse B16F10 cells at 3.7 MBq, iv after 2 hrs by gamma-scintillation counting analysis; assay type: ADME, organism-based, B16-F10; conditions: in vivo; method in brief: as §1
[32] = tested on: Liver; assay: Biodistribution in liver of C57BL/6 mouse xenografted with mouse B16F10 cells at 3.7 MBq, iv after 2 hrs by gamma-scintillation counting analysis; assay type: ADME, organism-based, B16-F10; conditions: in vivo; method in brief: as §1
[33] = tested on: Mus musculus; assay: Biodistribution in lungs of C57BL/6 mouse xenografted with mouse B16F10 cells at 3.7 MBq, iv after 2 hrs by gamma-scintillation counting analysis; assay type: ADME, organism-based, Lung, B16-F10; conditions: in vivo; method in brief: as §1
[34] = tested on: Heart; assay: Biodistribution in heart of C57BL/6 mouse xenografted with mouse B16F10 cells at 3.7 MBq, iv after 2 hrs by gamma-scintillation counting analysis; assay type: ADME, organism-based, B16-F10; conditions: in vivo; method in brief: as §1
[35] = tested on: Blood; assay: Biodistribution in blood of C57BL/6 mouse xenografted with mouse B16F10 cells at 3.7 MBq, iv after 2 hrs by gamma-scintillation counting analysis; assay type: ADME, organism-based, B16-F10; conditions: in vivo; method in brief: as §1
[36] = tested on: Mus musculus; assay: Biodistribution in tumor of C57BL/6 mouse xenografted with mouse B16F10 cells at 3.7 MBq, iv after 2 hrs by gamma-scintillation counting analysis; assay type: ADME, organism-based, Neoplasm, B16-F10; conditions: in vivo; method in brief: as §1
[37] = tested on: Bone; assay: Biodistribution in bone of C57BL/6 mouse xenografted with mouse B16F10 cells at 3.7 MBq, iv after 1 hr by gamma-scintillation counting analysis; assay type: ADME, organism-based, Bone element, B16-F10; conditions: in vivo; method in brief: as §1
[38] = tested on: Mus musculus; assay: Biodistribution in eye of C57BL/6 mouse xenografted with mouse B16F10 cells at 3.7 MBq, iv after 1 hr by gamma-scintillation counting analysis; assay type: ADME, organism-based, B16-F10; conditions: in vivo; method in brief: as §1
[39] = tested on: Muscle tissue; assay: Biodistribution in muscle of C57BL/6 mouse xenografted with mouse B16F10 cells at 3.7 MBq, iv after 1 hr by gamma-scintillation counting analysis; assay type: ADME, organism-based, B16-F10; conditions: in vivo; method in brief: as §1
[40] = tested on: Zone of skin; assay: Biodistribution in skin of C57BL/6 mouse xenografted with mouse B16F10 cells at 3.7 MBq, iv after 1 hr by gamma-scintillation counting analysis; assay type: ADME, organism-based, B16-F10; conditions: in vivo; method in brief: as §1
[41] = tested on: Kidney; assay: Biodistribution in kidney of C57BL/6 mouse xenografted with mouse B16F10 cells at 3.7 MBq, iv after 1 hr by gamma-scintillation counting analysis; assay type: ADME, organism-based, B16-F10; conditions: in vivo; method in brief: as §1

- Drug uptake [1]: 3.46 % ID/g
- Drug uptake [2]: 1.56 % ID/g
- Drug uptake [3]: 5.03 % ID/g
- Drug uptake [4]: 2.88 % ID/g
- Drug uptake [5]: 3.58 % ID/g
- Drug uptake [6]: 4.47 % ID/g
- Drug uptake [7]: 1.52 % ID/g
- Drug uptake [8]: 1.54 % ID/g
- Drug uptake [9]: 9.54 % ID/g
- Drug uptake [10]: 0.46 % ID/g
- Drug uptake [11]: 8.47 % ID/g
- Drug uptake [12]: 7.94 % ID/g
- Drug uptake [13]: 7.54 % ID/g
- Ratio [14]: 15.22
- Ratio [15]: 7.26
- Ratio [16]: 10.49
- Ratio [17]: 39.2
- Ratio [18]: 11.24
- Ratio [19]: 2.24
- Ratio [20]: 6.23
- Ratio [21]: 20.44
- Drug uptake [22]: 32.23 % ID/g
- Drug uptake [23]: 2.12 % ID/g
- Drug uptake [24]: 0.52 % ID/g
- Drug uptake [25]: 0.71 % ID/g
- Drug uptake [26]: 1.2 % ID/g
- Drug uptake [27]: 0.89 % ID/g
- Drug uptake [28]: 0.41 % ID/g
- Drug uptake [29]: 2.27 % ID/g
- Drug uptake [30]: 0.71 % ID/g
- Drug uptake [31]: 0.56 % ID/g
- Drug uptake [32]: 1.07 % ID/g
- Drug uptake [33]: 0.92 % ID/g
- Drug uptake [34]: 0.4 % ID/g
- Drug uptake [35]: 0.2 % ID/g
- Drug uptake [36]: 9.29 % ID/g
- Drug uptake [37]: 3.48 % ID/g
- Drug uptake [38]: 34 % ID/g
- Drug uptake [39]: 1.11 % ID/g
- Drug uptake [40]: 2.37 % ID/g
- Drug uptake [41]: 5.63 % ID/g
SMILES: CCN(CC)CCNC(=O)c1ccc([18F])nc1
